Experimental data as given in ChEMBL document CHEMBL3244237, “Differences in antischistosomal and mutagenic properties between an isothiocyano- and an isocyanonitrodiphenylamine” (J Med Chem, 1977).

Columns and labels:
Schistosoma japonicum [1] = assay: Antischistosomal activity against Schistosoma japonicum infected mouse assessed as mouse with parasital cures at 250 mg/kg, po single dose; assay type: functional
Schistosoma japonicum [2] = assay: Antischistosomal activity against Schistosoma japonicum infected mouse assessed as mouse with parasital cures at 50 mg/kg, po single dose; assay type: functional
Salmonella typhimurium [3] = assay: Mutagenic activity in Salmonella typhimurium TA-98 at 60 nmol/plate by Ames test in presence of rat liver microsomes S9 fraction; assay type: toxicity, organism-based; details: salmonella enterica subsp. enterica serovar typhimurium
Outline: (§1)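 Ames plate-incorporation assay in Salmonella typhimurium TA-98 or TA-100 with rat liver microsomal S9 fraction. Compound was dissolved in Me2SO, with final Me2SO held at 0.1 mL per 15 mL medium on every plate, controls included. The top level tested was near that giving 10% growth inhibition. Read-out was revertant count in excess of solvent controls.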

Schistosoma japonicum [4] = assay: Antischistosomal activity against Schistosoma japonicum infected mouse assessed as mouse with parasital cures at 500 mg/kg, po single dose; assay type: functional
Schistosoma japonicum [5] = assay: Antischistosomal activity against Schistosoma japonicum infected mouse assessed as reduction in number of worms at 250 mg/kg, po single dose; assay type: functional
Salmonella typhimurium [6] = assay: Mutagenic activity in Salmonella typhimurium TA-100 at 17 nmol/plate by Ames test; assay type: toxicity, organism-based; details: salmonella enterica subsp. enterica serovar typhimurium
Outline: as §1, with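 “TA-100 without” for “TA-100 with”, “liver S9.” for “liver microsomal S9 fraction.”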

Salmonella typhimurium [7] = assay: Mutagenic activity in Salmonella typhimurium TA-100 at 60 nmol/plate by Ames test; assay type: toxicity, organism-based; details: salmonella enterica subsp. enterica serovar typhimurium
Outline: as §1, with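 “TA-100 without” for “TA-100 with”, “liver S9.” for “liver microsomal S9 fraction.”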

Schistosoma japonicum [8] = assay: Antischistosomal activity against Schistosoma japonicum infected mouse assessed as reduction in number of worms at 500 mg/kg, po single dose; assay type: functional
Schistosoma japonicum [9] = assay: Antischistosomal activity against Schistosoma japonicum infected mouse assessed as reduction in number of worms at 125 mg/kg, po single dose; assay type: functional
Salmonella typhimurium [10] = assay: Mutagenic activity in Salmonella typhimurium TA-98 at 60 nmol/plate by Ames test; assay type: toxicity, organism-based; details: salmonella enterica subsp. enterica serovar typhimurium
Outline: as §1, with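 “TA-100 without” for “TA-100 with”, “liver S9.” for “liver microsomal S9 fraction.”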

Salmonella typhimurium [11] = assay: Mutagenic activity in Salmonella typhimurium TA-98 at 17 nmol/plate by Ames test; assay type: toxicity, organism-based; details: salmonella enterica subsp. enterica serovar typhimurium
Outline: as §1, with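 “TA-100 without” for “TA-100 with”, “liver S9.” for “liver microsomal S9 fraction.”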

Salmonella typhimurium [12] = assay: Mutagenic activity in Salmonella typhimurium TA-100 at 17 nmol/plate by Ames test in presence of rat liver microsomes S9 fraction; assay type: toxicity, organism-based; details: salmonella enterica subsp. enterica serovar typhimurium; outline: as §1
Schistosoma japonicum [13] = assay: Antischistosomal activity against Schistosoma japonicum infected mouse assessed as reduction in number of worms at 50 mg/kg, po single dose; assay type: functional
Schistosoma japonicum [14] = assay: Antischistosomal activity against Schistosoma japonicum infected mouse assessed as mouse with parasital cures at 125 mg/kg, po single dose; assay type: functional
Salmonella typhimurium [15] = assay: Mutagenic activity in Salmonella typhimurium TA-100 at 60 nmol/plate by Ames test in presence of rat liver microsomes S9 fraction; assay type: toxicity, organism-based; details: salmonella enterica subsp. enterica serovar typhimurium; outline: as §1
Salmonella typhimurium [16] = assay: Mutagenic activity in Salmonella typhimurium TA-98 at 17 nmol/plate by Ames test in presence of rat liver microsomes S9 fraction; assay type: toxicity, organism-based; details: salmonella enterica subsp. enterica serovar typhimurium; outline: as §1
Schistosoma japonicum [17] = assay: Antischistosomal activity against Schistosoma japonicum infected mouse assessed as mouse with parasital cures at 10 mg/kg, po single dose; assay type: functional
Salmonella typhimurium [18] = assay: Mutagenic activity in Salmonella typhimurium TA-100 at 16 nmol/plate by Ames test in presence of rat liver microsomes S9 fraction; assay type: toxicity, organism-based; details: salmonella enterica subsp. enterica serovar typhimurium
Salmonella typhimurium [19] = assay: Mutagenic activity in Salmonella typhimurium TA-100 at 158 nmol/plate by Ames test; assay type: toxicity, organism-based; details: salmonella enterica subsp. enterica serovar typhimurium
Schistosoma japonicum [20] = assay: Antischistosomal activity against Schistosoma japonicum infected mouse assessed as reduction in number of worms at 7 mg/kg, po single dose; assay type: functional
Schistosoma japonicum [21] = assay: Antischistosomal activity against Schistosoma japonicum infected mouse assessed as reduction in number of worms at 5 mg/kg, po single dose; assay type: functional
Salmonella typhimurium [22] = assay: Mutagenic activity in Salmonella typhimurium TA-100 at 53 nmol/plate by Ames test in presence of rat liver microsomes S9 fraction; assay type: toxicity, organism-based; details: salmonella enterica subsp. enterica serovar typhimurium
Salmonella typhimurium [23] = assay: Mutagenic activity in Salmonella typhimurium TA-100 at 158 nmol/plate by Ames test in presence of rat liver microsomes S9 fraction; assay type: toxicity, organism-based; details: salmonella enterica subsp. enterica serovar typhimurium
Salmonella typhimurium [24] = assay: Mutagenic activity in Salmonella typhimurium TA-98 at 158 nmol/plate by Ames test; assay type: toxicity, organism-based; details: salmonella enterica subsp. enterica serovar typhimurium
Schistosoma japonicum [25] = assay: Antischistosomal activity against Schistosoma japonicum infected mouse assessed as mouse with parasital cures at 7 mg/kg, po single dose; assay type: functional
Salmonella typhimurium [26] = assay: Mutagenic activity in Salmonella typhimurium TA-98 at 5 nmol/plate by Ames test in presence of rat liver microsomes S9 fraction; assay type: toxicity, organism-based; details: salmonella enterica subsp. enterica serovar typhimurium
Salmonella typhimurium [27] = assay: Mutagenic activity in Salmonella typhimurium TA-98 at 16 nmol/plate by Ames test; assay type: toxicity, organism-based; details: salmonella enterica subsp. enterica serovar typhimurium
Schistosoma japonicum [28] = assay: Antischistosomal activity against Schistosoma japonicum infected mouse assessed as reduction in number of worms at 10 mg/kg, po single dose; assay type: functional
Salmonella typhimurium [29] = assay: Mutagenic activity in Salmonella typhimurium TA-98 at 53 nmol/plate by Ames test in presence of rat liver microsomes S9 fraction; assay type: toxicity, organism-based; details: salmonella enterica subsp. enterica serovar typhimurium
Schistosoma japonicum [30] = assay: Antischistosomal activity against Schistosoma japonicum infected mouse assessed as mouse with parasital cures at 5 mg/kg, po single dose; assay type: functional
Salmonella typhimurium [31] = assay: Mutagenic activity in Salmonella typhimurium TA-100 at 16 nmol/plate by Ames test; assay type: toxicity, organism-based; details: salmonella enterica subsp. enterica serovar typhimurium
Salmonella typhimurium [32] = assay: Mutagenic activity in Salmonella typhimurium TA-100 at 53 nmol/plate by Ames test; assay type: toxicity, organism-based; details: salmonella enterica subsp. enterica serovar typhimurium
Salmonella typhimurium [33] = assay: Mutagenic activity in Salmonella typhimurium TA-98 at 16 nmol/plate by Ames test in presence of rat liver microsomes S9 fraction; assay type: toxicity, organism-based; details: salmonella enterica subsp. enterica serovar typhimurium
Salmonella typhimurium [34] = assay: Mutagenic activity in Salmonella typhimurium TA-100 at 5 nmol/plate by Ames test in presence of rat liver microsomes S9 fraction; assay type: toxicity, organism-based; details: salmonella enterica subsp. enterica serovar typhimurium
Salmonella typhimurium [35] = assay: Mutagenic activity in Salmonella typhimurium TA-98 at 5 nmol/plate by Ames test; assay type: toxicity, organism-based; details: salmonella enterica subsp. enterica serovar typhimurium
Schistosoma japonicum [36] = assay: Antischistosomal activity against Schistosoma japonicum infected mouse assessed as mouse with parasital cures at 20 mg/kg, po single dose; assay type: functional
Schistosoma japonicum [37] = assay: Antischistosomal activity against Schistosoma japonicum infected mouse assessed as reduction in number of worms at 20 mg/kg, po single dose; assay type: functional
Salmonella typhimurium [38] = assay: Mutagenic activity in Salmonella typhimurium TA-100 at 5 nmol/plate by Ames test; assay type: toxicity, organism-based; details: salmonella enterica subsp. enterica serovar typhimurium
Salmonella typhimurium [39] = assay: Mutagenic activity in Salmonella typhimurium TA-98 at 158 nmol/plate by Ames test in presence of rat liver microsomes S9 fraction; assay type: toxicity, organism-based; details: salmonella enterica subsp. enterica serovar typhimurium
Salmonella typhimurium [40] = assay: Mutagenic activity in Salmonella typhimurium TA-98 at 53 nmol/plate by Ames test; assay type: toxicity, organism-based; details: salmonella enterica subsp. enterica serovar typhimurium

O=C=Nc1ccc(Nc2ccc([N+](=O)[O-])cc2)cc1
Activity (Schistosoma japonicum [1]): 0% | Activity (Schistosoma japonicum [2]): 0% | Activity (Salmonella typhimurium [3]): Toxic | Activity (Schistosoma japonicum [4]): 0% | inhibition in vivo at 250 mg/kg (Schistosoma japonicum [5]): 0% | Activity (Salmonella typhimurium [6]): Toxic | Activity (Salmonella typhimurium [7]): Toxic | inhibition in vivo at 500 mg/kg (Schistosoma japonicum [8]): 0% | inhibition in vivo at 125 mg/kg (Schistosoma japonicum [9]): 0% | Activity (Salmonella typhimurium [10]): Toxic | Activity (Salmonella typhimurium [11]): Toxic | Activity (Salmonella typhimurium [12]): Toxic | inhibition in vivo at 50 mg/kg (Schistosoma japonicum [13]): 0% | Activity (Schistosoma japonicum [14]): 0% | Activity (Salmonella typhimurium [15]): Toxic | Activity (Salmonella typhimurium [16]): Toxic

O=[N+]([O-])c1ccc(Nc2ccc(N=C=S)cc2)cc1 [AMOSCANATE]
Activity (Schistosoma japonicum [17]): 92% | Activity (Salmonella typhimurium [18]): Non-toxic | Activity (Salmonella typhimurium [19]): Non-toxic | inhibition in vivo at 7 mg/kg (Schistosoma japonicum [20]): 82% | inhibition in vivo at 5 mg/kg (Schistosoma japonicum [21]): 68% | Activity (Salmonella typhimurium [22]): Non-toxic | Activity (Salmonella typhimurium [23]): Non-toxic | Activity (Salmonella typhimurium [24]): Non-toxic | Activity (Schistosoma japonicum [25]): 25% | Activity (Salmonella typhimurium [26]): Non-toxic | Activity (Salmonella typhimurium [27]): Non-toxic | inhibition in vivo at 10 mg/kg (Schistosoma japonicum [28]): 99% | Activity (Salmonella typhimurium [29]): Non-toxic | Activity (Schistosoma japonicum [30]): 14% | Activity (Salmonella typhimurium [31]): Non-toxic | Activity (Salmonella typhimurium [32]): Non-toxic | Activity (Salmonella typhimurium [33]): Non-toxic | Activity (Salmonella typhimurium [34]): Non-toxic | Activity (Salmonella typhimurium [35]): Non-toxic | Activity (Schistosoma japonicum [36]): 100% | inhibition in vivo at 20 mg/kg (Schistosoma japonicum [37]): 100% | Activity (Salmonella typhimurium [38]): Non-toxic | Activity (Salmonella typhimurium [39]): Non-toxic | Activity (Salmonella typhimurium [40]): Non-toxic
